Compound activity from PubChem BioAssay.
Yeast superoxide: caloric restriction mimetics inhibiting age-related superoxide in yeast; superoxide response (% of plate mean), % at 10 µM; 330,000 tested, 0.18% active; S. cerevisiae aged cells, superoxide DHE fluorescence; stronger effect = lower value;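 active = superoxide response under a set limit, about three screen SD below normal, cut at about 65% in these data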;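 note: yeast aged for seven days with compound at 30 °C before DHE staining; 100% = average MFI of all compound-treated wells on the plate with controls excluded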
IDE cell inh: cellular human IDE inhibition; 320,000 tested, 0.41% active; inhibition, % at 5.59 µM; P14735; HEK cells, FAbetaB cleavage, fluorescence polarization;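 active = percent inhibition above the average of all tested compounds plus 3 SD, set per screening campaign, cut at about 16% in these data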;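 note: IDE supplied by intact live HEK cells; FP after avidin binding of uncleaved biotin substrate so inhibition keeps polarization high; 0% = DMSO wells and 100% = 60 µM reference IDE inhibitor Ii1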
Efflux pump inh: inhibitors of Candida antifungal efflux pumps expressed in yeast | 330,000 tested, 0.44% active | S. cerevisiae Candida pump triplex, Nile Red efflux | inhibition, % at 10 µM;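 active = plate passing quality check with inhibition over a set limit, or well fluorescence over plate mean plus 4 SD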;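 note: Nile Red retained in pooled yeast measured as flow cytometry median fluorescence; 0% = buffer negative control and 100% = Enniatin B positive control; higher means more Nile Red kept so more efflux inhibition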
IDE cell activ: boosts human insulin-degrading enzyme activity in HEK cells; FAbeta-B cleavage, fluorescence polarization; 0% vehicle, 100% cell-free pure enzyme wells; activation, % at 5.96 µM; 340,000 tested, 0.073% active; AID 493087;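 active = activation above the mean of all tested compounds plus 3 SD, set per screening campaign, cut at about 17% in these data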
HDAC3 inh: blocks human histone deacetylase 3; O15379; recombinant HDAC3, fluorogenic peptide/trypsin coupled, fluorescence; inhibition, % at 8.3 µM; 320,000 tested, 0.15% active; in the data active = inhibition above about 26%, passing the limit was not always enough
Target sequence (O15379 whole entry, looked up): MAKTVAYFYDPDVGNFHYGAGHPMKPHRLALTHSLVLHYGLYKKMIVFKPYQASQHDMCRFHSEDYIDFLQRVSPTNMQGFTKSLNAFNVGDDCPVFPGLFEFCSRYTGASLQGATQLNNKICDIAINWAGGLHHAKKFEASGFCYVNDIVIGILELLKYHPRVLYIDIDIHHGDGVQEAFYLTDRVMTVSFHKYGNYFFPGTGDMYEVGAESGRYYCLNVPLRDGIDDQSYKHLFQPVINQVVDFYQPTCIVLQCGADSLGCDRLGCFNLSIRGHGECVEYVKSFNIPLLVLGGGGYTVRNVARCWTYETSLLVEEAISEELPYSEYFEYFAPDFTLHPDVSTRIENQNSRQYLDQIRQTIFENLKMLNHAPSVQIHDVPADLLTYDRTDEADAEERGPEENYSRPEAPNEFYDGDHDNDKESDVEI
TbMetRS inhib: Trypanosoma brucei MetRS inhibition; purified T. brucei MetRS, ATP depletion, Kinase-Glo luminescence; inhibition, % at 11.9 µM; 360,000 tested, 0.4% active; AID 624268;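 active = inhibition above a per-plate cutoff of the control wells' mean inhibition plus 3 SD, cut at about 5.5% in these data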;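 note: 0% = DMSO wells median and 100% = median of wells with control inhibitor compound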
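Measured by: Kinase-Glo luciferase luminescence reporting remaining unconsumed ATP. Material: purified T. brucei MetRS enzyme. Doses: 11.9 µM compound single dose, 0.9% DMSO. Medium: HEPES buffer containing pyrophosphatase, BSA, spermine, DTT. Times: 15 min preincubation, 2 h reaction, all 25 °C. Reagent: methionine, ATP and bulk E. coli tRNA.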
IDE inh confirm: cellular human IDE inhibition, confirmation; shares compounds with IDE cell inh; HEK cells, FAbetaB cleavage, fluorescence polarization; inhibition, % at 5.59 µM; 1,200 tested, 51% active; AID 435028;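 active = mean inhibition across triplicate wells above the cutoff set by the earlier primary insulin-degrading enzyme screen, cut at about 16% in these data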;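 note: 0% = DMSO wells and 100% = 60 µM reference IDE inhibitor Ii1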
HEK293 tox: counter-screen for IDE inhibitors: cytotoxicity in HEK cells; shares compounds with IDE cell inh; HEK293 cytotoxicity, ATP luminescence; AID 449730; 1,200 tested, 28% active; inhibition, % at 5.59 µM; in the data active = inhibition above about 22%;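 note: 0% = vehicle wells and 100% = reference cytotoxic drug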
Yeast cmpd fluor: flagged as fluorescent in efflux inhibitor counter-screen. S. cerevisiae AD/pABC3, compound fluorescence, flow cytometry. AID 588517. shares compounds with Efflux pump inh. 1,700 tested, 4% active. fluorescence ratio to DMSO, % at 10 µM;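 active = fluorescence ratio to DMSO above its plate's cutoff, the plate mean ratio plus 5 SD, cut at about 210% in these data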;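 note: unstained yeast with no Nile Red so the signal is compound autofluorescence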
CaMdr1 efflux inh: blocks the Candida albicans Mdr1 efflux pump in yeast; inhibition, % at 10 µM; AID 588518; shares compounds with Efflux pump inh; S. cerevisiae AD/CaMDR1, Nile Red efflux, flow cytometry; 1,700 tested, 1% active; in the data active = inhibition above about 26%;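 note: 0% = DMSO vehicle and 100% = reference inhibitor; higher means more Nile Red retained so more efflux inhibition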
CaCdr2 efflux inh: Candida Cdr2 efflux pump inhibition; shares compounds with Efflux pump inh; Nile Red retention ratio vs DMSO, % at 10 µM; AID 588520; S. cerevisiae AD/CaCDR2, Nile Red retention, flow cytometry; 1,700 tested, 4% active; in the data active = Nile Red retention ratio vs DMSO above about 190%;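 note: higher ratio means more blocking of Cdr2 efflux of the dye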
Cdr1 pump inh: blocks the Candida albicans Cdr1 efflux pump in yeast | inhibition, % at 10 µM | S. cerevisiae AD/CaCDR1, Nile Red efflux, flow cytometry | 1,700 tested, 1% active | AID 588522 | shares compounds with Efflux pump inh;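 active = inhibition above the screen-wide mean plus twice its standard deviation, cut at about 32% in these data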
Starred values were filed as active, the others as inactive; x = no result given; ! = repeats disagree. Only some compounds are listed: those with a hit (about 1.4% of all), similar ones and a draw of the others.

SMILES | Yeast superoxide | IDE cell inh | Efflux pump inh | IDE cell activ | HDAC3 inh | TbMetRS inhib | Yeast cmpd fluor | CaMdr1 efflux inh | CaCdr2 efflux inh | Cdr1 pump inh | others
COC(=O)C1=C(c2cccc(C#N)c2)C[C@@H]2CC[C@H]1N2C(=O)NCC1CC1 | 117 | 7 | 2.5* | 3 | 0 | 0 | 100 | 0 | 104 | 0
O=[N+]([O-])c1ccc(NCc2ccccc2)c2nonc12 | 111 | 34* | 0 | x | 1 | x | x | x | x | x | IDE inh confirm=26*;HEK293 tox=16
O=C1NC(=O)C(CCc2ccncc2)(CCc2ccncc2)C(=O)N1C1CCCCC1 | 120 | 1 | 1.0* | 1 | -3 | 0 | 77 | 0 | 121 | 0
O=C(CCc1ccccc1)N1Cc2cc(N3CCOCC3)ccc2-n2nncc2C1 | x | x | x | x | x | -1 | x | x | x | x
C[C@]12CCC3C(CC[C@H]4CC(=O)CC[C@]34C)C1CCC2=O (stereo partly drawn) | 71 | 0 | 0 | -2 | -4 | 0 | x | x | x | x
Nc1ccc2ccc3cccc[n+]3c2c1 | 93 | -28 | 3.8* | 46* | -2 | 0 | 272* | 4 | 185* | 3
CC12CCC3C(CCC4(O)CC(O)CCC34C=O)C1(O)CCC2C1=CC(=O)OC1 (stereo not drawn) | x | x | x | -1 | x | 0 | x | x | x | x
CCOC(=O)[C@]12Cc3cc(Cl)ccc3[C@H]1N(C1CCCCC1)C(=O)c1ccccc12 | x | x | x | x | x | -1 | x | x | x | x
CC1CCC(NCC(O)c2ccccc2)CC1 (stereo not drawn) | 101 | -3 | 8.2* | 3 | 1 | 0 | 108 | 0 | 100 | 0
CC1OC(OC2C=C3CCC4C(CCC5(C)C(c6ccc(=O)oc6)CCC45O)C3(C)CC2)C(O)C(OC2OC(CO)C(O)C(O)C2O)C1O (stereo not drawn) | x | x | x | -4 | x | 0 | x | x | x | x
O=C1NC(=O)N(Cc2ccc(F)cc2)C(=O)/C1=C\C=C\c1ccco1 | 74 | 19* | 0 | -18 | 9 | 0 | x | x | x | x | IDE inh confirm=9;HEK293 tox=12
COc1ccc2c(c1)/C(=C/c1cnc[nH]1)C(=O)N2 | 113 | 5 | 0.8* | 3 | 2 | -1 | 106 | 0 | 93 | 0
Cc1c2ccncc2c(C)c2c1[nH]c1ccccc12 | 97 | 8 | 5.6* | 2 | 2 | -1 | 118 | 0 | 96 | 0
C[C@]12CC[C@H](O)C[C@@H]1CC[C@H]1[C@H]3CCC(=O)[C@@]3(C)CC[C@@H]12 | x | x | x | x | x | 0 | x | x | x | x
CC(C)(C)C(=O)OCC12CCC(O1)C1(C)C(=O)OCC21 (stereo not drawn) | 82 | 1 | 0 | -6 | -5 | 0 | x | x | x | x
N[C@@H]1C[C@H]1c1ccccc1 | 98 | 0 | 0 | 4 | -3 | 0 | x | x | x | x
O=C(CCN1CCCCC1)Nc1ccc(Br)cc1C(=O)c1ccccc1 | 99 | 5 | 1.4* | 3 | 0 | 0 | 102 | 0 | 112 | 0
CCOC(=O)c1c(C)n(COCCO)c2ccc(O)cc12 | 96 | -1 | 7.5* | 10 | 2 | -1 | 92 | 0 | 91 | 0
CCOP(=O)(OCC)C(O)c1ccc(OC)c(OC)c1 (stereo not drawn) | 88 | 11 | 0 | 1 | 3 | 0 | x | x | x | x
C[C@]12CCC3C(CCC4=CC(O)CC[C@@]43/C=N/O)C1(O)CCC2C1=CC(=O)OC1 (stereo partly drawn) | 69 | 7 | 20* | 3 | 4 | -2 | 102 | 0 | 100 | 0
CN(C)C(=O)Oc1ccc2c(c1)O/C(=C\c1cccc(Cl)c1)C2=O | 105 | -3 | 0 | 3 | 7 | 0 | x | x | x | x
Cn1c(O)c(/C=C/C=Nc2ccccc2)c(=O)n(C)c1=S | 108 | 27* | 0 | -17 | -3 | 0 | x | x | x | x | IDE inh confirm=45*;HEK293 tox=5
O=c1c2ccccc2nc(/C=C/c2ccccc2)n1-c1ccc(O)cc1 | 108 | 7 | 0 | 3 | 0 | -1 | x | x | x | x
O=P(Oc1ccccc1)(Oc1ccccc1)c1ccccc1 | 107 | -3 | 0 | -2 | 4 | 0 | x | x | x | x
c1ccc2c(c1)[nH]c1cnccc12 | 110 | 8 | 0 | 5 | -34 | -1 | x | x | x | x
SMILES | Yeast superoxide | IDE cell inh | Efflux pump inh | IDE cell activ | HDAC3 inh | TbMetRS inhib | Yeast cmpd fluor | CaMdr1 efflux inh | CaCdr2 efflux inh | Cdr1 pump inh | others
O=C(C(Cc1ccccc1)NS(=O)(=O)c1ccc(F)cc1)N1CCC2(CC1)OCCO2 (stereo not drawn) | 95 | 0 | 0 | -1 | -1 | -1 | x | x | x | x
C/C(=N\N1CCCCC1)c1c(O)[nH]c(=O)[nH]c1=O | 105 | -1 | 16* | 4 | 4 | 0 | 111 | 0 | 103 | 0
O=c1c(C=NCc2cccs2)c(O)n(C2CCCCC2)c(=O)n1C1CCCCC1 | 106 | 1 | 0 | 5 | -1 | -1 | x | x | x | x
O=c1cc(C(F)(F)F)c2cc3c4c(c2o1)CCCN4CCC3 | 94 | 128* | 0 | -94 | 4 | -1 | x | x | x | x | IDE inh confirm=26*;HEK293 tox=19
CCC1(CC)COP(=O)(OCC(Cl)CCl)OC1 (stereo not drawn) | x | x | x | 2 | x | 0 | x | x | x | x
O=c1[nH]c(=O)n(CC2CCCO2)c(O)c1/C=C1\C=Nc2ccccc21 (stereo not drawn) | 112 | 4 | 2.6*! | -5 | 13 | 0 | 103 | 0 | 89 | 0
C=CC1CN2CCC1CC2c1[nH]c2ccccc2c1CCO (stereo not drawn) | 94 | -5 | 13* | 2 | 0 | -1 | 89 | 0 | 97 | 0
C=C[C@H]1CN2CC[C@H]1C[C@H]2[C@H](O)c1ccnc2ccccc12 | 99 | 5 | 0 | -5 | 2 | -1 | x | x | x | x
COc1ccccc1-n1c(/C=C/c2ccc(O)cc2)nc2ccccc2c1=O | 108 | 90* | 0 | -81 | 0 | -1 | x | x | x | x | IDE inh confirm=128*;HEK293 tox=13
Cc1ccccc1-n1c(/C=C/c2ccccn2)nc2ccccc2c1=O | 88 | 2 | 0 | -2 | 0 | -1 | x | x | x | x
O=c1c2ccccc2nc(/C=C/c2ccc(O)c(O)c2)n1-c1ccccc1 | 104 | 170* | 0 | -128 | -7 | -1 | x | x | x | x | IDE inh confirm=102*;HEK293 tox=21
